ABCG2 block – ABCG2 efflux pump inhibitors, primary screen, multiplex with ABCB1, IgMXP3 cells, flow cytometry; Broad substrate specificity ATP-binding cassette transporter ABCG2 (Homo sapiens), Q9UNQ0; JC-1 efflux; inhibition, % at 6.6 µM; 0.1% of 190,000 active;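 active means inhibition above 80%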;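 further: 0% = DMSO and 100% = nicardipine control wells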
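material = IgMXP3 (ABCG2) plus far-red-tagged CCRF-Adr (ABCB1) cells | amount = 3 million cells/mL, equal mix of both lines | also added = JC-1 transporter substrate | dosing = one concentration, 6.6 µM final | schedule = 10 min at 25 °C | measured by = flow cytometric JC-1 green MFI at 530 nm | read-out basis = percent efflux inhibition, scaled nicardipine 100% to DMSO 0%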
ROMK mod – ROMK potassium channel modulators, primary screen, cell-based, thallium flux, MLSMR library. B-score at 10 µM. 2% of 130,000 active. ATP-sensitive inward rectifier potassium channel 1 (Homo sapiens), P48048. Tet-inducible ROMK, thallium flux fluorescence; actives lie on both sides. AID 1918, 2009;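 active means signal ratio slope over the read window, or its plate-corrected B-score, at least 3 SD from the plate mean, either direction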;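 further: B-score of the F/F0 ratio slope over 7 to 12 s after thallium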
Cl transport mod – KCC2 cotransporter modulators, thallium flux, primary screen, cell-based, HEK293 KCC2, FluoZin-2 fluorescence, MLSMR | Solute carrier family 12 member 5 (Homo sapiens), Q9H2X9 | KCC2 cells, thallium flux FluoZin-2 fluorescence | 2.2% of 190,000 active | AID 1456, 2008 | B-score of Tl+ flux slope (higher = more flux/activation; lower = inhibition) at 10 µM;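 active means thallium flux slope and its plate-corrected score both differing from the plate sample mean at a set confidence after two filtering rounds, in either direction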;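 further: slope of fluorescence scaled to starting intensity during 10 to 20 s after thallium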
PMI act – activators of human PMI, primary screen, biochemical, fluorescence intensity, near-Km mannose 6-phosphate | Mannose-6-phosphate isomerase (Homo sapiens), P34949 | purified human PMI, coupled resazurin fluorescence, 20 min; active compounds read high; 1 = vehicle control, 0 substrate-free wells | activation factor at 20 µM | 0.005% of 190,000 active | AID 1214, 2008;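 active means activation factor of 2 or more at 20 µM, relative to plate controls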
PMI act satM6P – human PMI activators, high substrate, primary screen, biochemical, fluorescence intensity, near-saturating mannose 6-phosphate; Mannose-6-phosphate isomerase (Homo sapiens), P34949; coupled PMI enzyme assay, resazurin fluorescence, 20 min; active compounds read high; 1 = untreated enzyme, 0 = substrate-free blank; activation factor at 20 µM; 0.34% of 190,000 active;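 active means activation factor of 2 or more at 20 µM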
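Test system – human PMI in coupled enzyme assay · Timing – 20 min incubation at room temperature · Detection – Diaphorase-driven resazurin-to-resorufin fluorescence, excitation 544, emission 590 nm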
ABCB1 inh – ABCB1 efflux pump inhibitors, primary screen, cell-based, multiplex, flow cytometry, ABCG2 counter-screen | CCRF-Adr cells, JC-1 efflux | inhibition, % at 6.6 µM | AID 1326, 2008 | 0.067% of 190,000 active | ATP-dependent translocase ABCB1 (Homo sapiens), P08183; in the data active means inhibition above about 40%;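 further: 0% = vehicle and 100% = reference inhibitor; higher value means more JC-1 retained so stronger ABCB1 efflux block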
KCC2 secondary – KCC2 modulators in sodium-free buffer, confirmation, cell-based, HEK293 KCC2, thallium flux, secondary assay. shares compounds with Cl transport mod. 15% of 3,700 active. normalised thallium flux (F/F0 slope) at 10 µM. AID 1713, 2009. FluoZin2 fluorescence; active compounds read high;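 active means thallium flux slope above the same plate's solvent-only control mean plus 3 SD; inconclusive means the two replicate wells disagree; inactive means no significant difference from solvent-only control wells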
KCC2 bumet counter – thallium flux persisting under bumetanide in KCC2 cells, confirmation, counter-screen for KCC2 modulator project, cell-based, HEK293 KCC2, FluoZin2, secondary assay 3 | shares compounds with Cl transport mod | HEK293-KCC2 + bumetanide/ouabain; active compounds read high | normalized thallium flux at 10 µM | 49% of 3,700 active | AID 1714, 2009;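 active means thallium entry rate above the same plate's blocked-transporter control wells by more than 3 SD; inconclusive means the two repeat wells disagree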;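 further: raw slope of fluorescence over initial fluorescence between 10 and 20 s after thallium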
KCC2 sec2 – KCC2 modulators without ouabain present, confirmation, cell-based, HEK293 KCC2, thallium flux, FluoZin2, secondary assay 2 | thallium flux FluoZin2 fluorescence; actives lie on both sides; F/F0 rise rate, 10–20 s post-thallium | shares compounds with Cl transport mod | normalized thallium flux at 10 µM | 23% of 3,700 active;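 active means thallium flux slope more than 3 SD above or below the plate's solvent-only control mean, mostly below; inconclusive means the two repeat wells disagreed; inactive means no significant shift from solvent-only controls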;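 further: raw slope with 0.1% DMSO as baseline and bumetanide as block control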
HEK counter1 – thallium flux modulation in parental HEK cells, confirmation, counter-screen for KCC2 modulator project, cell-based, counterscreen 1; shares compounds with Cl transport mod; HEK293 parental cells, thallium flux FluoZin2, ouabain; baseline-ratio fluorescence slope, 10–20 s after thallium; thallium flux rate (normalised fluorescence) at 10 µM; 46% of 3,700 active; AID 1716, 2009;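 active means thallium flux rate significantly above the same plate's solvent-only control wells, beyond their mean plus 3 SD; inconclusive means the two replicate wells gave conflicting results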
KCC2 ouabain – KCC2 inhibitors and activators, ouabain retest, confirmation, HEK-KCC2 cells | shares compounds with Cl transport mod | HEK293-KCC2, thallium flux FluoZin2 fluorescence; bidirectional: low = inhibitor, high = activator | raw Tl+ flux slope (below DMSO = inhibition, above = activation) at 10 µM | 48% of 3,700 active | AID 1717, 2009;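 active means thallium flux slope beyond 3 SD from same-plate DMSO control mean in most replicates, usually higher, sometimes lower; inconclusive means repeat tests gave conflicting results; inactive means no significant difference from controls in most replicates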;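 further: slope of initial-normalized fluorescence between seconds 10 and 20 after thallium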
HEK counter2 – native HEK Tl+ uptake effects, second counter-screen – HEK cells, counterscreen 2, counter-screen for KCC2 modulator project, confirmation; shares compounds with Cl transport mod; HEK293 parental, thallium flux FluoZin-2 fluorescence slope; thallium flux slope at 10 µM; 33% of 3,700 active;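 active means thallium flux slope above the same plate's solvent-control mean plus 3 SD in both duplicate wells; inconclusive means duplicate wells that disagreed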;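 further: run without ouabain in cells lacking the KCC2 cotransporter; slope of fluorescence scaled to its starting value between 10 and 20 s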
* marks the source's active call; other numbers are inactive results. In the library only some 3.3% were active in any assay of this set; here they are far more common.

`O=C(CSc1nnc2sc3ccccc3n12)NCc1ccc2c(c1)OCO2` gave Cl transport mod 0.52.
Cc1ccc(NCc2nnc(SCC(=O)NCc3ccco3)n2CC2CCCO2)c(C)c1 (configuration not stated) was read as ABCG2 block 5, ROMK mod 0.035, Cl transport mod 0.65, PMI act 0.9, PMI act satM6P 0.9 and ABCB1 inh 1.
Screening COC(=O)c1ccccc1NC(=S)NC(NC(=O)COc1ccccc1)C(Cl)(Cl)Cl (configuration not stated) returned ABCG2 block 1, PMI act 0.8, PMI act satM6P 0.9, ABCB1 inh 0, KCC2 secondary 0.0078, KCC2 bumet counter inconclusive, KCC2 sec2 0.031, HEK counter1 inconclusive, KCC2 ouabain 0.025* and HEK counter2 0.011.
Screening Nn1c(Nc2ccccc2)nc2sc3c(c2c1=O)CCC3 returned ABCG2 block 2, PMI act 0.9, PMI act satM6P 1 and ABCB1 inh 0.
CCCCn1c(NC(=O)c2ccccc2)nc2ccccc21 was read as ABCG2 block 3, ROMK mod -0.49, Cl transport mod 13*, PMI act 1.2, PMI act satM6P 1, ABCB1 inh 1, KCC2 secondary 0.0099, KCC2 bumet counter 0.03*, KCC2 sec2 0.032, HEK counter1 inconclusive, KCC2 ouabain 0.03* and HEK counter2 inconclusive.
For Cc1nc(Nc2ccccc2)sc1-c1ccccc1 the results were ABCG2 block 29, ROMK mod 0.99, Cl transport mod 0.64, PMI act 0.8, PMI act satM6P 0.9 and ABCB1 inh 3.

Bioassay records from PubChem BioAssay.
